According to ChEMBL document CHEMBL4308921, “Structure-Activity Relationships of Central Nervous System Penetration by Fatty Acid Amide Hydrolase (FAAH)-Targeted Thyromimetic Prodrugs” (ACS Med Chem Lett, 2019):

Key:
[1] = Prodrug activation in C57BL/6 mouse brain assessed as FAAH-mediated sobetirome formation at 3.05 umol/kg, ip after 1 hr by LC-MS/MS analysis; format: organism-based; conditions: in vivo
[2] = Prodrug activation in C57BL/6 mouse serum assessed as FAAH-mediated sobetirome formation at 3.05 umol/kg, ip after 1 hr by LC-MS/MS analysis; format: organism-based; conditions: in vivo
[3] = target: T1, Fatty-acid amide hydrolase 1 (Homo sapiens, UniProt O00519); experiment: Prodrug activation in COS7 cells overexpressing human FAAH assessed as FAAH-mediated sobetirome formation by measuring compound hydrolysis rate at 100 uM by LC-MS/MS analysis; format: cell-based
T1 sequence (O00519 whole entry): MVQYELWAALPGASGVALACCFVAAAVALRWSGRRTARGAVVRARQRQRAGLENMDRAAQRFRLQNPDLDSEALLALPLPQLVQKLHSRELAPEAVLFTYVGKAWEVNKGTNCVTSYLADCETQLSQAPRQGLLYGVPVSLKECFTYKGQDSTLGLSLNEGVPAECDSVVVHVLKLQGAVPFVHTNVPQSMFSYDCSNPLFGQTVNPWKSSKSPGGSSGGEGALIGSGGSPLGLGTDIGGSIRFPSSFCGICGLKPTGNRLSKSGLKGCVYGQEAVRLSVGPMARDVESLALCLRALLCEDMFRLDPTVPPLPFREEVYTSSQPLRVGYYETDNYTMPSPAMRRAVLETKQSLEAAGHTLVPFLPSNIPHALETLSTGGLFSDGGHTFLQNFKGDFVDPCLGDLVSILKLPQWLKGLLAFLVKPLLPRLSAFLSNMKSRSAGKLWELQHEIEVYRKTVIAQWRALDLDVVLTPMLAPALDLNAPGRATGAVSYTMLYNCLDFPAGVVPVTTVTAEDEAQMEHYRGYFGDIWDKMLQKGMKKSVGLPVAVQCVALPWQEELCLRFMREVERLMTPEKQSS
How it was run: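 Hydrolysis kinetics were measured in homogenate of COS-7 cells overexpressing human FAAH, with prodrug substrate at 100 µM. Rate is given as nmol mg-1 min-1, mean ± SEM, n = 3.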

[4] = Brain to serum permeability coefficient, Kp of the compound in C57BL/6 mouse assessed as sobetirome level at 3.05 umol/kg, ip after 1 hr by LC-MS/MS analysis; format: ADME, organism-based
[5] = Drug uptake in C57BL/6 mouse brain at 3.05 umol/kg, ip after 1 hr by LC-MS/MS analysis; format: ADME, organism-based; conditions: read-out: Drug uptake
[6] = Drug uptake in C57BL/6 mouse serum at 3.05 umol/kg, ip after 1 hr by LC-MS/MS analysis; format: ADME, organism-based; conditions: read-out: Drug uptake
[7] = Brain to serum permeability coefficient, Kp of the compound in C57BL/6 mouse at 3.05 umol/kg, ip after 1 hr by LC-MS/MS analysis; format: ADME, organism-based

Row | Compound | Drug uptake [1] [ng/g] | Drug uptake [2] [ng/g] | Drug metabolism [3] [nmol/mg/min] | Kp [4] | concentration at 1 h [5] [ng/g] | concentration at 1 h [6] [ng/g] | Kp at 1 h [7]
1 | Cc1cc(OCC(=O)NC2CC2)cc(C)c1Cc1ccc(O)c(C(C)C)c1 | 58 | 23.8 | 3.2 | 2.49 | – | – | –
2 | CCCNC(=O)COc1cc(C)c(Cc2ccc(O)c(C(C)C)c2)c(C)c1 | 20.2 | 16.9 | 2.6 | 1.15 | – | – | –
3 | Cc1cc(OCC(=O)NC(C)CO)cc(C)c1Cc1ccc(O)c(C(C)C)c1 (stereo not given) | 22.3 | 33.7 | 4.5 | 0.69 | – | – | –
4 | Cc1cc(OCC(=O)Nc2ccccc2O)cc(C)c1Cc1ccc(O)c(C(C)C)c1 | 7.4 | 174.7 | 1.4 | 0.04 | – | – | –
5 | Cc1cc(OCC(=O)NCC(C)O)cc(C)c1Cc1ccc(O)c(C(C)C)c1 (stereo not given) | 38.7 | 55.7 | 3.6 | 0.72 | – | – | –
6 | Cc1cc(OCC(=O)NCCN)cc(C)c1Cc1ccc(O)c(C(C)C)c1 | 0.8 | 6.9 | 5.6 | 0.07 | – | – | –
7 | CCNC(=O)COc1cc(C)c(Cc2ccc(O)c(C(C)C)c2)c(C)c1 | 58.2 | 21.5 | 3.4 | 2.74 | – | – | –
8 | Cc1cc(OCC(=O)Nc2cccc(F)c2)cc(C)c1Cc1ccc(O)c(C(C)C)c1 | 15.4 | 383.8 | 2.1 | 0.04 | – | – | –
9 | Cc1cc(OCC(=O)NCCO)cc(C)c1Cc1ccc(O)c(C(C)C)c1 | 25.5 | 66.8 | 4.8 | 0.37 | – | – | –
10 | Cc1cc(OCC(=O)NCC#N)cc(C)c1Cc1ccc(O)c(C(C)C)c1 | 59.9 | 107.7 | 5 | 0.57 | – | – | –
11 | Cc1cc(OCC(=O)NCc2ccccc2)cc(C)c1Cc1ccc(O)c(C(C)C)c1 | 15.7 | 15.2 | 1.7 | 0.95 | – | – | –
12 | Cc1cc(OCC(=O)O)cc(C)c1Cc1ccc(O)c(C(C)C)c1 [SOBETIROME] | – | – | – | – | 3.6 | 319 | 0.03
13 | Cc1cc(OCC(=O)N(C)C)cc(C)c1Cc1ccc(O)c(C(C)C)c1 | 32.2 | 10.4 | 4.3 | 3.17 | – | – | –
14 | Cc1cc(OCC(=O)NCCc2ccccc2)cc(C)c1Cc1ccc(O)c(C(C)C)c1 | 11.3 | 8.6 | 1 | 1.31 | – | – | –
15 | Cc1cc(OCC(=O)NO)cc(C)c1Cc1ccc(O)c(C(C)C)c1 | 2.8 | 127.7 | 4.9 | 0.03 | – | – | –
16 | Cc1cc(OCC(=O)NCC(F)(F)F)cc(C)c1Cc1ccc(O)c(C(C)C)c1 | 59.4 | 80.2 | 4.8 | 0.76 | – | – | –
17 | Cc1cc(OCC(=O)NC(CO)CO)cc(C)c1Cc1ccc(O)c(C(C)C)c1 | 2.6 | 98 | 3.7 | 0.03 | – | – | –
18 | Cc1cc(OCC(=O)NN)cc(C)c1Cc1ccc(O)c(C(C)C)c1 | 68.2 | 199.5 | 3.8 | 0.58 | – | – | –
19 | Cc1cc(OCC(=O)NCC(F)F)cc(C)c1Cc1ccc(O)c(C(C)C)c1 | 125.4 | 128.8 | 3.4 | 1.04 | – | – | –
20 | Cc1cc(OCC(=O)NCCF)cc(C)c1Cc1ccc(O)c(C(C)C)c1 | 107.1 | 64.2 | 3.5 | 1.7 | – | – | –
21 | Cc1cc(OCC(=O)NCCS(=O)(=O)[O-])cc(C)c1Cc1ccc(O)c(C(C)C)c1.[Na+] | 7.1 | 45.7 | 8.9 | 0.18 | – | – | –
22 | Cc1cc(OCC(=O)NCCNS(C)(=O)=O)cc(C)c1Cc1ccc(O)c(C(C)C)c1 | 1.6 | 26.2 | 2.4 | 0.06 | – | – | –
23 | C#CCNC(=O)COc1cc(C)c(Cc2ccc(O)c(C(C)C)c2)c(C)c1 | 59.5 | 59.4 | 3.2 | 0.99 | – | – | –
24 | C=CCNC(=O)COc1cc(C)c(Cc2ccc(O)c(C(C)C)c2)c(C)c1 | 33.4 | 25.4 | 3.6 | 1.23 | – | – | –
25 | Cc1cc(OCC(=O)Nc2cccc(O)c2)cc(C)c1Cc1ccc(O)c(C(C)C)c1 | 12.8 | 325.7 | 10.1 | 0.04 | – | – | –
26 | Cc1cc(OCC(=O)NCCc2ccc(O)c(O)c2)cc(C)c1Cc1ccc(O)c(C(C)C)c1 | 7.4 | 4.9 | 0.8 | 0.94 | – | – | –
27 | Cc1cc(OCC(N)=O)cc(C)c1Cc1ccc(O)c(C(C)C)c1 | 93.9 | 79.5 | 4.7 | 1.17 | – | – | –
28 | CONC(=O)COc1cc(C)c(Cc2ccc(O)c(C(C)C)c2)c(C)c1 | 8.4 | 209.7 | 4.1 | 0.04 | – | – | –
29 | Cc1cc(OCC(=O)NC2COC2)cc(C)c1Cc1ccc(O)c(C(C)C)c1 | 79.2 | 110.6 | 3.7 | 0.75 | – | – | –
